Laboratory results from article PMC2796831 (Integrative biology : quantitative biosciences from nano to …, 2009).
Numbered stars: 1 amine (or outer) side, 2 acyl side, 3 side chain; on linkers, the order of the positions; unused ones are H or OH. Square brackets hold non-standard residues; d marks the D form. Peptide text beside a SMILES is read from it. * marks the point of attachment. X1 = CCN1C(=CC=CC=CC2=[N+](CCCCCC(=O)NCCN3C(=O)CC(*)C3=O)c3ccc(S(=O)(=O)[O-])cc3C2(C)C)C(C)(C)c2cc(S(=O)(=O)O)ccc21; Suc = O=C(CCC(=O)[*:2])[*:1]; Ahx = NCCCCCC(=O)O

Tests used:
HT1080 xenografted mice = assay: Confocal imaging of live mouse tissues after IV injection; type: in vivo; details: for Nuclear uptake in live tumor and tissues: 10 nmol IV, confocal stacks of live tissue, 30 minutes and 6 hours
Method in brief: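 Xenografted HT1080 nude mice got 10 nmol Cy5-labelled peptide IV. Five minutes before sacrifice at 30 min or 6 h, they received IV Hoechst 33342 (250 µg) and rhodamine dextran (800 µg) to mark nuclei and blood pool. Organs were held on ice in HBSS and imaged unfixed by confocal microscopy within 30 min, as 3D stacks 5–60 µm deep. Excitation was 630, 405 and 535 nm.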

Biodistribution = type: in vivo, mice; details: for Time for blood Cy5 fluorescence to decline to the same level: 10 nmol IV, blood from tail artery, average of three mice (Fig. 3B)
Method in brief: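 Athymic nude mice carried HT1080 xenografts from 2 million cells injected into the mammary fat pad 5–7 days earlier. Each received 10 nmol Cy5-labelled peptide into the tail vein. Tail-artery blood in capillaries was imaged for Cy5 (640 nm excitation, 700 nm emission). At 30 min and 6 h, organ pieces were homogenised in 10 mM Tris pH 7.6 with 1% SDS, boiled, centrifuged and imaged frozen. Concentration came from tissue-specific spiked standard curves. SUV = (moles/g tissue)/(moles injected/body weight).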

naïve athymic nude mice = assay: Acute toxicity of unlabeled peptides after IV injection; type: in vivo; details: 5 µmol/kg IV, isoflurane anesthesia, unlabeled peptide
[1] = 10 nmol injection, assuming 20–25g mouse
[2] = athymic nude, mouse, kidney, iv, 10 nmol
[3] = athymic nude, mouse, liver, iv, 10 nmol
[4] = athymic nude, mouse, tumor, iv, 10 nmol

SMILES | Nuclear uptake in live tumor and tissues (HT1080 xenografted mice) | Time for blood Cy5 fluorescence to decline to the same level (Biodistribution) | Final peptide concentration in liver based on SUV (Biodistribution; [1]) | tissue uptake dose at 0.5 h (Biodistribution; [2]) | tissue uptake dose at 6 h (Biodistribution; [2]) | tissue uptake dose at 0.5 h (Biodistribution; [3]) | tissue uptake dose at 6 h (Biodistribution; [3]) | Nuclear uptake in live tissues at 10 times the usual dose (HT1080 xenografted mice; 100 nmol or 5 µmol/kg IV, one mouse) | Tumor fluorescence signal (confocal) compared with CPP (HT1080 xenografted mice; HT1080 tumors, 30 minutes and 6 hours after 10 nmol IV (Fig. 5A, B)) | Final peptide concentration in kidney based on SUV (Biodistribution; [1]) | Tumor SUV compared with CPP (Biodistribution; 30 minutes after 10 nmol IV, HT1080 tumor homogenate, n=4 ACPP, n=3 CPP) | Tumor uptake (SUV) relative to muscle (Biodistribution; 6 hours after 10 nmol IV, HT1080 tumor) | SUV at 6 h (Biodistribution; [4]) | tissue uptake at 6 h (Biodistribution; [4]) | Acute effect (naïve athymic nude mice)
CCN1C(=CC=CC=CC2=[N+](CCCCCC(=O)NCCN3C(=O)CC(SC[C@@H](NC(=O)[C@@H](CCCNC(=N)N)NC(=O)[C@@H](CCCNC(=N)N)NC(=O)[C@@H](CCCNC(=N)N)NC(=O)[C@@H](CCCNC(=N)N)NC(=O)[C@@H](CCCNC(=N)N)NC(=O)[C@@H](CCCNC(=N)N)NC(=O)[C@@H](CCCNC(=N)N)NC(=O)[C@@H](CCCNC(=N)N)NC(=O)[C@H](N)CCCNC(=N)N)C(N)=O)C3=O)c3ccc(S(=O)(=O)[O-])cc3C2(C)C)C(C)(C)c2cc(S(=O)(=O)O)ccc21 (stereo partly drawn) [CPP, r9-c(Cy5)-NH2] | below the detection limit | 3 min | 8 to 17 µmol/kg | 8 %ID | 9 %ID | 90 %ID | 84 %ID |  |  |  |  |  |  |  | 
CCN1C(=CC=CC=CC2=[N+](CCCCCC(=O)NCCN3C(=O)CC(SC[C@@H](NC(=O)[C@@H](CCCNC(=N)N)NC(=O)[C@@H](CCCNC(=N)N)NC(=O)[C@@H](CCCNC(=N)N)NC(=O)[C@@H](CCCNC(=N)N)NC(=O)[C@@H](CCCNC(=N)N)NC(=O)[C@@H](CCCNC(=N)N)NC(=O)[C@@H](CCCNC(=N)N)NC(=O)[C@@H](CCCNC(=N)N)NC(=O)[C@@H](CCCNC(=N)N)NC(=O)CNC(=O)[C@H](C)NC(=O)[C@H](CC(C)C)NC(=O)CNC(=O)[C@H](CC(C)C)NC(=O)[C@@H]4CCCN4C(=O)CCCCCNC(=O)[C@@H](CCC(=O)O)NC(=O)[C@@H](CCC(=O)O)NC(=O)[C@@H](CCC(=O)O)NC(=O)[C@@H](CCC(=O)O)NC(=O)[C@@H](CCC(=O)O)NC(=O)[C@@H](CCC(=O)O)NC(=O)[C@@H](CCC(=O)O)NC(=O)[C@@H](CCC(=O)O)NC(=O)CCC(=O)O)C(N)=O)C3=O)c3ccc(S(=O)(=O)[O-])cc3C2(C)C)C(C)(C)c2cc(S(=O)(=O)O)ccc21 (stereo partly drawn) [ACPP, succinyl-e8-(x)-PLGLAG-r9-c(Cy5)-NH2] (Suc-[dE][dE][dE][dE][dE][dE][dE][dE][Ahx]PLGLAG[dR][dR][dR][dR][dR][dR][dR][dR][dR][dC](X1)-NH2) | below the detection limit | 30 min |  | 28 %ID | 48 %ID | 21 %ID | 33 %ID | no detectable nuclear uptake in any tissue | about four times higher | 8 to 17 µmol/kg | slightly but not significantly greater | roughly 4 fold | 174 SUV | 1.7 %ID/g | no acute effect
